# Source: publication PMC5776820 (Proceedings of the National Academy of Sciences of the …, 2017)
# Where no end group is shown, it is not given here.
# Key:
# [1] = tested on: NOD mouse type A insulin-reactive CD4 T cells; experiment: IL-2 secretion; type: cell-based; settings: sample titration, IL-2 after 24 h (Fig. 2A)
# In short: (§1)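 Equal numbers of T-cell hybridomas or TCR-transduced avatars and paraformaldehyde-fixed M12.C3.g7 (IAg7) B-lymphoma APCs are cultured overnight with peptide titrations up to 100 μg/mL. Peptides have B:19 C→A and are >95% pure, with an IAg7-binding HEL peptide as negative control. IL-2 is read by HT-2 growth/survival or ELISA. Potency is the log10 shift of parallel third-order polynomial fits versus WT8E9R (=1), averaged over three titrations.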
# [2] = tested on: NOD mouse type B insulin-reactive CD4 T cells; experiment: IL-2 secretion; type: cell-based; settings: sample titration, IL-2 after 24 h (Fig. 2A)
# In short: as §1
# [3] = tested on: CD4 T cells of human T1D patients; settings: HLA-DQ8; ref [14], [15]; cited from earlier work
# IA^g7 = settings: natural R at p9; ref [16]; cited from earlier work
substance,measurement,setting,value
"8E9E: soluble mutated B:12–22 peptide, p9 R to E, B:19 C changed to A",potency relative to WT8E9R,[1],about 100 ×
same,potency compared with WT8E9R,[2],no better than the WT peptide
"B:11–23 peptide: versions of the B:11–23 peptide (identical between mice and humans) presented by DQ8 (LVEALYLVCGERG; ends and bridges not checked; UniProt P01308 35-47, looked up, fragment)",human T-cell response to peptide bound to DQ8,[3],only when B:22R is mutated to E
"B:22R to E mutated peptide: B:9–23 peptide with B:22R (p9) mutated to E, earlier work",human T-cell response to peptide bound to DQ8,[3],dramatically improved T-cell response
SHLVEALYLVCGERG [B:9–23],binding to IA^g7 in R3,IA^g7,greatly interferes with binding
